Experimental data gathered from unrelated publications.
Compare with care: the assays were run in different laboratories. pIC50: −log10 of the molar value.
Observed: cell growth or viability

| SMILES | cell line | technique | time | endpoint | value |
| --- | --- | --- | --- | --- | --- |
| CCCCOc1cccc(-c2cnc3c(n2)CCCC3)c1 | MCF-10A |  | 48 h | pIC50 | < 4.30 |
| C=C1CC[C@@H]2[C@](C)(CO)[C@H](O)CC[C@@]2(C)[C@@H]1C/C=C1/C(=O)OC[C@H]1O | VCaP | CCK-8 | 72 h | pIC50 | 4.69 |
| CC(C)C[C@H](NC(=O)[C@H](Cc1ccccc1)NC(=O)c1cnccn1)B(O)O | P31-FUJ | ATP luminescence |  | pIC50 | 8.29 |
| Clc1ccc2c(c1)N=C(N1CCNCC1)c1ccccc1N2 | CAL-27 |  | 72 h | pIC50 | < 4.70 |
| O=C(c1cc(Cl)c(Cl)[nH]1)c1c(O)ccc(C(c2csc(-c3ccccc3O)n2)c2ccc(O)c(C(=O)c3cc(Cl)c(Cl)[nH]3)c2O)c1O | MDCK | MTT | 72 h | IC50 | 67 µg/mL |
| O=C1CCCCC1C1C2C=CC=CC1/C(=C/c1ccccc1)C2 (centres unmarked) | K562 | flow cytometry |  | pIC50 | 7.23 |
| O=C(O)c1cc(/N=N/c2ccc(S(=O)(=O)Nc3ccccn3)cc2)ccc1O | VCaP | CCK-8 | 72 h | pIC50 | < 4.52 |
| COc1ccc2c(c1OC)C(=O)O[C@@H]2[C@H]1c2c(cc3c(c2OC)OCO3)CCN1C | CAL-27 |  | 72 h | pIC50 | 4.77 |
| O=C(NC(=S)NCCCNC(=S)NC(=O)c1ccc2ccccc2c1)c1ccc2ccccc2c1 | MCF-10A |  | 48 h | pIC50 | 4.04 |
| CCOc1cccc(-c2cnc3c(n2)CCCC3)c1 | MCF-10A |  | 48 h | pIC50 | 4.51 |
| CCN1CCN(Cc2ccc(Nc3ncc(F)c(-c4cc(F)c5nc(C)n(C(C)C)c5c4)n3)nc2)CC1 | 4T1 | CCK-8 |  | pIC50 | < 5.70 |
| S=C(NN=Cc1ccc(Cl)s1)Nc1ccccc1 | CRFK |  |  | pIC50 | 5.00 |
| CCOc1ccc(-c2cnc3c(n2)CCCC3)cc1 | MCF-10A |  | 48 h | pIC50 | < 4.30 |
| Cc1ccc(C(=O)Nc2ccc(Oc3cc4cnn(C)c4cc3-c3cn[nH]c3)c(F)c2)c(=O)n1-c1ccc(F)cc1 | NCI-H1993 | ATP luminescence |  | pIC50 | 7.12 |
| CC(C)Oc1cccc(-c2cnc3c(n2)CCCC3)c1 | MCF-10A |  | 48 h | pIC50 | 4.30 to 4.60 |
| CC(C)c1cccc(C(C)C)c1-n1c(Cl)c(Cl)n(-c2c(C(C)C)cccc2C(C)C)c1=[Se] | HCT-15 | MTT | 72 h | pIC50 | 4.85 |

| SMILES | cell line | technique | time | endpoint | value |
| --- | --- | --- | --- | --- | --- |
| CN(C)c1ccc2cc(C(=O)N[C@@H](CCCNC(=N)CCl)C(=O)NCc3ccccc3)ccc2c1 | 4T1 |  | 48 h | pIC50 | 4.92 |
| c1ccc(-c2cnc3c(n2)CCCC3)cc1 | MCF-10A |  | 48 h | pIC50 | < 4.30 |
| O=C(C=C[c-]1cccc1)c1sccc1Br.[Fe+2].c1cc[cH-]c1 | 4T1 | MTT | 72 h | pIC50 | 4.48 |
| COc1cccc2c1C(=O)c1c(O)c3c(c(O)c1C2=O)C[C@@](O)(C(=O)CO)C[C@@H]3O[C@H]1C[C@H](N)[C@H](O)[C@H](C)O1 | MCF-10A |  | 48 h | pIC50 | 4.11 |
| NCCc1ccc(O)c(O)c1 | CAL-27 |  | 72 h | pIC50 | < 4.70 |
| O=C(c1cc(Cl)c(Cl)[nH]1)c1c(O)ccc(Cc2ccc(O)c(C(=O)c3cc(Cl)c(Cl)[nH]3)c2O)c1O | MDCK | MTT | 72 h | IC50 | 25 µg/mL |
| COc1ccc(CCN(C)CCc2ccc(OC)c(OC)c2)cc1OC | CAL-27 |  | 72 h | pIC50 | < 4.70 |
| CC(=O)O[C@@]12CO[C@@H]1C[C@H](O)[C@@]1(C)C(=O)[C@H](O)C3=C(C)[C@@H](OC(=O)[C@H](O)[C@@H](NC(=O)OC(C)(C)C)c4ccccc4)C[C@@](O)([C@@H](OC(=O)c4ccccc4)[C@H]21)C3(C)C | 4T1 | CCK-8 | 72 h | pIC50 | 6.93 |
| COc1cc2nc(N3CCN(C(=O)c4ccco4)[C@H]4CCCC[C@H]43)nc(N)c2cc1OC (racemic) | CAL-27 |  | 72 h | pIC50 | 4.88 |
| COc1cc(Nc2nccc(-c3cnn4nc(OC)ccc34)n2)cc(C(F)(F)F)c1 | SCLC-21H | ATP luminescence |  | pIC50 | 6.44 |
| Nc1nc(Nc2ccccc2)nc2c1ncn2[C@@H]1O[C@H](CO)[C@@H](O)[C@H]1O | CAL-27 |  | 72 h | pIC50 | < 4.70 |
| COc1nc(SC)nc(OC)c1C(=O)/C=C/[c-]1cccc1.[Fe+2].c1cc[cH-]c1 | 4T1 | MTT | 72 h | pIC50 | 3.67 |
| CC(C)c1ccccc1S(=O)(=O)c1cc(N)c2ncccc2c1[N+](=O)[O-] | CAL-27 |  | 72 h | pIC50 | < 4.70 |
| COc1ccc(-c2cnc3c(n2)CCCC3)cc1Cl | MCF-10A |  | 48 h | pIC50 | 4.45 |
| Clc1ccc(N2CCN(Cc3c[nH]c4ncccc34)CC2)cc1 | CAL-27 |  | 72 h | pIC50 | < 4.70 |
| COc1cc(-c2ncn(/C=C\C(=O)OC(C)C)n2)cc(C(F)(F)F)c1 | F-36P |  | 72 h | pIC50 | 7.20 |
